Laboratory results published in ChEMBL document CHEMBL1212819, “Heteroadamantyl cannabinoids” (J Med Chem, 2010).

target: Cannabinoid receptor 1 (Rattus norvegicus, UniProt P20272); assay: Displacement of [3H]CP-55940 from CB1 receptor in rat brain; assay type: tissue-based; conditions: not given
How it was run: (§1)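 Competition binding against [3H]CP-55,940. CB1 came from rat brain membranes, and CB2 from membranes of HEK293 cells expressing mouse or human CB2. Curves were fitted by nonlinear regression to give IC50, and Ki was calculated from IC50. Each experiment was run in triplicate, and Ki values come from a single experiment.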

Sequence of Cannabinoid receptor 1 (P20272 whole entry): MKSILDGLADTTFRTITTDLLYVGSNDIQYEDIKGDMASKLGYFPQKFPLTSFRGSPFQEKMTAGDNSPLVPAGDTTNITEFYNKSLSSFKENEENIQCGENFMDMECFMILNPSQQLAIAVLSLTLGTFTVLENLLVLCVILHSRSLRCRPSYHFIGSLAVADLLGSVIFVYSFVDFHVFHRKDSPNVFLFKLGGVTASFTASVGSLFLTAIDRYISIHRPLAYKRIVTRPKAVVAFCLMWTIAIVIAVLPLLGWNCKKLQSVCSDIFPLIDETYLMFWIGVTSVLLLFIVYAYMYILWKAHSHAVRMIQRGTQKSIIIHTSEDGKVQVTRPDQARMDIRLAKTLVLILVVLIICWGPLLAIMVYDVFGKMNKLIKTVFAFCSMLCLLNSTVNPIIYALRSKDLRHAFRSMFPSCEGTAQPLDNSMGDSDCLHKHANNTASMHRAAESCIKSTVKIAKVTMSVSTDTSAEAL

Row | SMILES | Ki
1 | CC1(C)Oc2cc(C(=O)N3C4CC5CC3CC(C4)O5)cc(O)c2[C@@H]2C[C@H](O)CC[C@H]21 | Not Active
2 | CC1(C)Oc2cc(C(=O)N3C4CC5CC3CC(C4)O5)cc(O)c2[C@@H]2C[C@@H](O)CC[C@H]21 | Not Active
3 | CC1(C)Oc2cc(CNC3C4CC5CC(C4)CC3C5)cc(O)c2[C@@H]2C[C@@H](O)CC[C@H]21 (some centres undefined) | Not Active

same assay, conditions: read-out: Ki

Row | SMILES | Ki
4 | CC1(C)Oc2cc(N3C4CC5CC3CC(C4)O5)cc(O)c2[C@@H]2C[C@H](O)CC[C@H]21 | 1.8 µM
5 | CC1(C)Oc2cc(N3C4CC5CC3CC(C4)O5)cc(O)c2[C@@H]2C[C@@H](O)CC[C@H]21 | 22.4 µM
6 | CC1(C)Oc2cc(CN3C4CC5CC3CC(C4)O5)cc(O)c2[C@@H]2C[C@H](O)CC[C@H]21 | 10 µM
7 | CC1(C)Oc2cc(CN3C4CC5CC3CC(C4)O5)cc(O)c2[C@@H]2C[C@@H](O)CC[C@H]21 | 125 µM
8 | CC1(C)Oc2cc(C(=O)NC34CC5CC(CC(C5)C3)C4)cc(O)c2[C@@H]2C[C@H](O)CC[C@H]21 | 80 µM
9 | CC1(C)Oc2cc(C(=O)NC34CC5CC(CC(C5)C3)C4)cc(O)c2[C@@H]2C[C@@H](O)CC[C@H]21 | 375 µM
10 | CC1(C)Oc2cc(C(=O)NC3C4CC5CC(C4)CC3C5)cc(O)c2[C@@H]2C[C@H](O)CC[C@H]21 (some centres undefined) | 15 µM
11 | CC1(C)Oc2cc(C(=O)NC3C4CC5CC(C4)CC3C5)cc(O)c2[C@@H]2C[C@@H](O)CC[C@H]21 (some centres undefined) | 100 µM
12 | CC1(C)Oc2cc(CNC34CC5CC(CC(C5)C3)C4)cc(O)c2[C@@H]2C[C@H](O)CC[C@H]21 | 150 µM
13 | CC1(C)Oc2cc(CNC34CC5CC(CC(C5)C3)C4)cc(O)c2[C@@H]2C[C@@H](O)CC[C@H]21 | 100 µM
14 | CC1(C)Oc2cc(CNC3C4CC5CC(C4)CC3C5)cc(O)c2[C@@H]2C[C@H](O)CC[C@H]21 (some centres undefined) | 150 µM
15 | CC1(C)Oc2cc(C34CC5CC(CC(C5)O3)C4)cc(O)c2[C@@H]2C[C@H](O)CC[C@H]21 | 0.023 µM
16 | CC1(C)Oc2cc(C34CC5CC(CC(C5)O3)C4)cc(O)c2[C@@H]2C[C@@H](O)CC[C@H]21 | 0.55 µM

target: Cannabinoid receptor 2 (Homo sapiens, UniProt P34972); assay: Displacement of [3H]CP-55940 from human CB2 receptor expressed in HEK293 cell membranes; conditions: hek293; how it was run: as §1
Sequence (P34972 whole entry): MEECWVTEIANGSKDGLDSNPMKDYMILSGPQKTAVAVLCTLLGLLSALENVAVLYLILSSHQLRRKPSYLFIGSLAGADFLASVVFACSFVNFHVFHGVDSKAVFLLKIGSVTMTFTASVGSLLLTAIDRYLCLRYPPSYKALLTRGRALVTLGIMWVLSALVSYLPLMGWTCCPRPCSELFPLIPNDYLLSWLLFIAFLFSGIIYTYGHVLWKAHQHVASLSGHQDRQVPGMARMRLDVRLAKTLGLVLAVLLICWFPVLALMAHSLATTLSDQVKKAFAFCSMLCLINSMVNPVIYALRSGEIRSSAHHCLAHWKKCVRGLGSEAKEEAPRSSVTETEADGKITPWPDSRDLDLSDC

Row | SMILES | Ki
17 | CC1=CC[C@@H]2[C@@H](C1)c1c(O)cc(C34CC5CC(CC(C5)C3)C4)cc1OC2(C)C | Not Active

same assay, conditions: read-out: Ki

Row | SMILES | Ki
18 | CC1(C)Oc2cc(N3C4CC5CC3CC(C4)O5)cc(O)c2[C@@H]2C[C@H](O)CC[C@H]21 | 1.8 µM
19 | CC1(C)Oc2cc(N3C4CC5CC3CC(C4)O5)cc(O)c2[C@@H]2C[C@@H](O)CC[C@H]21 | 14.9 µM
20 | CC1(C)Oc2cc(C(=O)N3C4CC5CC3CC(C4)O5)cc(O)c2[C@@H]2C[C@H](O)CC[C@H]21 | 20 µM
21 | CC1(C)Oc2cc(C(=O)N3C4CC5CC3CC(C4)O5)cc(O)c2[C@@H]2C[C@@H](O)CC[C@H]21 | 25 µM
22 | CC1(C)Oc2cc(CN3C4CC5CC3CC(C4)O5)cc(O)c2[C@@H]2C[C@H](O)CC[C@H]21 | 15 µM
23 | CC1(C)Oc2cc(CN3C4CC5CC3CC(C4)O5)cc(O)c2[C@@H]2C[C@@H](O)CC[C@H]21 | 5 µM
24 | CC1(C)Oc2cc(C(=O)NC34CC5CC(CC(C5)C3)C4)cc(O)c2[C@@H]2C[C@H](O)CC[C@H]21 | 8.7 µM
25 | CC1(C)Oc2cc(C(=O)NC34CC5CC(CC(C5)C3)C4)cc(O)c2[C@@H]2C[C@@H](O)CC[C@H]21 | 35 µM
26 | CC1(C)Oc2cc(C(=O)NC3C4CC5CC(C4)CC3C5)cc(O)c2[C@@H]2C[C@H](O)CC[C@H]21 (some centres undefined) | 2.7 µM
27 | CC1(C)Oc2cc(C(=O)NC3C4CC5CC(C4)CC3C5)cc(O)c2[C@@H]2C[C@@H](O)CC[C@H]21 (some centres undefined) | 15 µM
28 | CC1(C)Oc2cc(CNC34CC5CC(CC(C5)C3)C4)cc(O)c2[C@@H]2C[C@H](O)CC[C@H]21 | 10 µM
29 | CC1(C)Oc2cc(CNC34CC5CC(CC(C5)C3)C4)cc(O)c2[C@@H]2C[C@@H](O)CC[C@H]21 | 25 µM
30 | CC1(C)Oc2cc(CNC3C4CC5CC(C4)CC3C5)cc(O)c2[C@@H]2C[C@H](O)CC[C@H]21 (some centres undefined) | 20 µM
31 | CC1(C)Oc2cc(CNC3C4CC5CC(C4)CC3C5)cc(O)c2[C@@H]2C[C@@H](O)CC[C@H]21 (some centres undefined) | 25 µM
32 | CC1(C)Oc2cc(C34CC5CC(CC(C5)O3)C4)cc(O)c2[C@@H]2C[C@H](O)CC[C@H]21 | 0.019 µM
33 | CC1(C)Oc2cc(C34CC5CC(CC(C5)O3)C4)cc(O)c2[C@@H]2C[C@@H](O)CC[C@H]21 | 1.3 µM

target: Cannabinoid receptor 2 (Mus musculus, UniProt P47936); assay: Displacement of [3H]CP-55940 from mouse CB2 receptor expressed in HEK293 cell membranes; conditions: not given; how it was run: as §1
Sequence (P47936 whole entry): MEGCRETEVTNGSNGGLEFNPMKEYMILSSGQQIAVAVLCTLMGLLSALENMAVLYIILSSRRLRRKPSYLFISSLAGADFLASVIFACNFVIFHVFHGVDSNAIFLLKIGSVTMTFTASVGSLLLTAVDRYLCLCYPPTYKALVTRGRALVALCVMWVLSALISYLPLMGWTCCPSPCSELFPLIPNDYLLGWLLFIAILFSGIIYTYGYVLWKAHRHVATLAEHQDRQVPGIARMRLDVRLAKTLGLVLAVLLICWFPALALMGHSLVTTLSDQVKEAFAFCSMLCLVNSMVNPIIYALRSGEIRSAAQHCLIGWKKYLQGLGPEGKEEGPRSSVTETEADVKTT

Row | SMILES | Ki
34 | CC1(C)Oc2cc(N3C4CC5CC3CC(C4)O5)cc(O)c2[C@@H]2C[C@H](O)CC[C@H]21 | 1.2 µM
35 | CC1(C)Oc2cc(N3C4CC5CC3CC(C4)O5)cc(O)c2[C@@H]2C[C@@H](O)CC[C@H]21 | 17 µM
36 | CC1(C)Oc2cc(C(=O)N3C4CC5CC3CC(C4)O5)cc(O)c2[C@@H]2C[C@H](O)CC[C@H]21 | 2.5 µM
37 | CC1(C)Oc2cc(C(=O)N3C4CC5CC3CC(C4)O5)cc(O)c2[C@@H]2C[C@@H](O)CC[C@H]21 | 8.6 µM
38 | CC1(C)Oc2cc(CN3C4CC5CC3CC(C4)O5)cc(O)c2[C@@H]2C[C@H](O)CC[C@H]21 | 8.7 µM
39 | CC1(C)Oc2cc(CN3C4CC5CC3CC(C4)O5)cc(O)c2[C@@H]2C[C@@H](O)CC[C@H]21 | 7.5 µM
40 | CC1(C)Oc2cc(C(=O)NC34CC5CC(CC(C5)C3)C4)cc(O)c2[C@@H]2C[C@H](O)CC[C@H]21 | 0.5 µM
41 | CC1(C)Oc2cc(C(=O)NC34CC5CC(CC(C5)C3)C4)cc(O)c2[C@@H]2C[C@@H](O)CC[C@H]21 | 7.5 µM
42 | CC1(C)Oc2cc(C(=O)NC3C4CC5CC(C4)CC3C5)cc(O)c2[C@@H]2C[C@H](O)CC[C@H]21 (some centres undefined) | 1.2 µM
43 | CC1(C)Oc2cc(C(=O)NC3C4CC5CC(C4)CC3C5)cc(O)c2[C@@H]2C[C@@H](O)CC[C@H]21 (some centres undefined) | 3.7 µM
44 | CC1(C)Oc2cc(CNC34CC5CC(CC(C5)C3)C4)cc(O)c2[C@@H]2C[C@H](O)CC[C@H]21 | 0.5 µM
45 | CC1(C)Oc2cc(CNC34CC5CC(CC(C5)C3)C4)cc(O)c2[C@@H]2C[C@@H](O)CC[C@H]21 | 5 µM
46 | CC1(C)Oc2cc(CNC3C4CC5CC(C4)CC3C5)cc(O)c2[C@@H]2C[C@H](O)CC[C@H]21 (some centres undefined) | 6.2 µM
47 | CC1(C)Oc2cc(CNC3C4CC5CC(C4)CC3C5)cc(O)c2[C@@H]2C[C@@H](O)CC[C@H]21 (some centres undefined) | 7.5 µM
48 | CC1(C)Oc2cc(C34CC5CC(CC(C5)O3)C4)cc(O)c2[C@@H]2C[C@H](O)CC[C@H]21 | 0.018 µM
49 | CC1(C)Oc2cc(C34CC5CC(CC(C5)O3)C4)cc(O)c2[C@@H]2C[C@@H](O)CC[C@H]21 | 0.54 µM
